This is an account of results in ChEMBL document CHEMBL1641555, “Asymmetric synthesis of phenanthroindolizidine alkaloids with hydroxyl group at the C14 position and evaluation of their antitumor activities” (Bioorg Med Chem Lett, 2011).

By IC50 is commonly meant the concentration at which inhibition is half-maximal. A lower IC50 goes with greater potency in that assay. In general, inhibition in vivo refers to the relative decrease from the control value, in per cent.

One data set deals with KB. Description: Cytotoxicity against human KB cells after 96 hrs by WST-8 assay. The class given is functional, cell-based. The procedure, abridged: (§1)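 KB, A549 and HT-29 cells in exponential growth were seeded at 10³ cells/well. Serially diluted compounds were added the following day and incubated for 96 h. WST-8 reagent was then added for 1 h at 37 °C, and viability was read as absorbance at 450 nm.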
In general terms: Formazan colour is commonly taken as a measure of viable cells.

A further data set has as its system A549. The data set is described as follows: Cytotoxicity against human A549 cells after 96 hrs by WST-8 assay. The conditions noted are these: A549, 96 h. The class given is functional, cell-based. The procedure, abridged:
as §1

Another data set relates to HT-29. The data set is described as follows: Cytotoxicity against human HT-29 cells after 96 hrs by WST-8 assay. It is filed as functional, cell-based. The conditions noted are these: HT-29, 96 h. Summed up: as §1
Data set [1] in a line: Antitumor activity against mouse Meth-A cells xenografted in BALB/c mouse assessed as tumor growth inhibition at 25 mg/kg, iv administered on day 1, 5, and 9 measured after 21 days relative to control. It is filed as functional. Summed up: (§2)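 Meth A sarcoma cells, 2.5 × 10⁵ per mouse, implanted sc in 7-wk-old male BALB/c mice, 5 per group. Compound given iv on days 1, 5 and 9. Tumors excised and weighed on day 21 after inoculation. Inhibition rate (%) = [1 − (mean tumor weight treated)/(mean tumor weight control)] × 100.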

Data set [2] relates to Mus musculus. Description: Toxicity in mouse Meth-A cells xenografted BALB/c mouse assessed as mortality at 25 mg/kg, iv. Also noted: dose 25 mg/kg, route intravenous. The settings on record: in vivo. The class given is organism-based. Summed up: (§3)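 Meth A sarcoma cells, 2.5 × 10⁵ per mouse, inoculated sc into 7-week-old male BALB/c mice, 5 per group. Samples given iv on days 1, 5 and 9. Animals followed to day 21 after tumor inoculation, when tumors were weighed.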

For data set [3], the system named is Mus musculus. Description: Toxicity in mouse Meth-A cells xenografted BALB/c mouse assessed as mortality at 50 mg/kg, iv. Further details: dose 50 mg/kg, route intravenous. It is filed as organism-based. The conditions noted are these: in vivo. Summed up:
as §3

Data set [4] can be described thus: Antitumor activity against mouse Meth-A cells xenografted in BALB/c mouse assessed as tumor growth inhibition at 50 mg/kg, iv administered on day 1, 5, and 9 measured after 21 days relative to control. The class given is functional. The procedure, abridged: as §2
Data set [5] concerns Mus musculus. Description: Toxicity in mouse Meth-A cells xenografted BALB/c mouse assessed as mortality at 100 mg/kg, iv. The class given is organism-based. Further details: dose 100 mg/kg, route intravenous. The settings on record: in vivo. Summed up:
as §3

Take `COc1cc2c3c(c4cc(O)ccc4c2cc1OC)[C@H](O)[C@@H]1CCCN1C3`: the IC50 in the data set with KB stood at 43.8 nM; with A549 it was 4.7 nM; with HT-29 it was 6.8 nM.
Taken in the same sequence, the figures for `COc1cc2c3c(c4cccc(O)c4c2cc1OC)[C@H](O)[C@@H]1CCCN1C3` were 1.4 nM, 3.3 nM and 82.1 nM.
In the case of `COc1cc2c3c(c4ccc(O)cc4c2cc1OC)[C@@H](O)[C@H]1CCCN1C3`, the IC50 with KB turned out to be 3 nM; with A549, 10.9 nM; with HT-29 it was 12.5 nM. The inhibition in vivo at 25 mg/kg in data set [1] is 7.2%. Besides, the Activity entry in the data set on Mus musculus [2] and in the data set with Mus musculus [3] was “Non-toxic” in each case. Further, the inhibition in vivo at 50 mg/kg in data set [4] came to 12.5%.
`COc1ccc2c3c(c4cc(OC)c(OC)cc4c2c1)CN1CCC[C@H]1[C@H]3O`: the IC50 came to 4.2 nM with KB, 0.3 nM with A549 and 2.1 nM in the data set on HT-29. Moreover, in data set [1], the inhibition in vivo at 25 mg/kg came out at 4.3%. Also, the Activity entry in the data set with Mus musculus [3] was “Non-toxic”.
Consider `COc1ccc2c3c(c4cc(OC)c(OC)cc4c2c1)CN1CCC[C@@H]1[C@@H]3O`, for which the results for the IC50 in the data set with KB, in the data set with A549 and with HT-29 were 47.4 nM, 15.5 nM and 20.8 nM, respectively.
Taken in the same sequence, the figures for `COc1cc2c3c(c4ccccc4c2cc1OC)[C@H](O)[C@@H]1CCCN1C3` were 17.5 nM, 7.4 nM and 10.6 nM.
`COc1cc2c3c(c4ccccc4c2cc1OC)[C@@H](O)[C@H]1CCCN1C3`: the results for the IC50 in the data set on KB, with A549 and in the data set on HT-29 were 2030 nM, 604 nM and 584 nM, respectively.
Taken in the same sequence, the figures for `CCc1ccc2c3c(c4cc(OC)c(OC)cc4c2c1)CN1CCC[C@H]1[C@H]3O` were 180 nM, 559 nM and 135 nM.
Taken in the same sequence, the figures for `CCc1ccc2c3c(c4cc(OC)c(OC)cc4c2c1)CN1CCC[C@@H]1[C@@H]3O` were 1590 nM, 268 nM and 320 nM.
Take `COc1cc2c3c(c4ccc(F)cc4c2cc1OC)[C@H](O)[C@@H]1CCCN1C3`: the IC50 in the data set with KB was determined as 49 nM; with A549, 11.2 nM; in the data set on HT-29 it was 19.6 nM.
For the compound `COc1cc2c3c(c4ccc(F)cc4c2cc1OC)[C@@H](O)[C@H]1CCCN1C3`, the IC50 amounted to 653 nM in the data set with KB, 92.8 nM with A549 and 106 nM in the data set with HT-29.
For the compound `COc1cc2c3c(c4ccc(OC(C)=O)cc4c2cc1OC)[C@H](O)[C@@H]1CCCN1C3`, the IC50 in the data set with KB came out at 1.7 nM; in the data set on A549, 1.5 nM; with HT-29, 0.2 nM. In data set [1], the inhibition in vivo at 25 mg/kg amounted to 54.9%. The Activity result in the data set with Mus musculus [2] is “Non-toxic”. Also, in data set [4], the inhibition in vivo at 50 mg/kg came to 39.3%.
In the case of `Oc1ccc2c3c(c4ccccc4c2c1)CN1CCC[C@H]1[C@H]3O`, the 50% inhibitory concentration (IC50) amounted to 1960 nM in the data set with KB, 354 nM with A549 and 458 nM in the data set with HT-29.
With `Oc1ccc2c3c(c4cc5c(cc4c2c1)OCO5)CN1CCC[C@H]1[C@H]3O`, the IC50 in the data set on KB was determined as 25.5 nM; in the data set with A549 it was 54.4 nM; in the data set with HT-29 it was 134 nM.
Taken in the same sequence, the figures for `CC1(C)Oc2cc3c4c(c5ccc(O)cc5c3cc2O1)[C@H](O)[C@@H]1CCCN1C4` were 742 nM, 928 nM and 488 nM.
With `CCOc1cc2c3c(c4ccc(O)cc4c2cc1OCC)[C@H](O)[C@@H]1CCCN1C3`, the results for the IC50 with KB, in the data set on A549 and in the data set on HT-29 were 10.9 nM, 0.7 nM and 1.2 nM, respectively. The inhibition in vivo at 25 mg/kg in data set [1] is -3.1%. Also, the Activity result in the data set with Mus musculus [2] and with Mus musculus [3] was “Non-toxic” throughout. Further, the inhibition in vivo at 50 mg/kg in data set [4] is -10.6%.
Turning to `COc1cc2c(CBr)cc3ccc(OCc4ccccc4)cc3c2cc1OC`, the Activity result in the data set with Mus musculus [3] and in the data set on Mus musculus [5] was “Non-toxic” in each case.
`COc1cc2c3c(c4ccc(O)cc4c2cc1OC)[C@H](O)[C@@H]1CCCN1C3` [TYLOPHORIDICINE E]: the IC50 with KB is 5.2 nM; in the data set with A549 it was 0.5 nM; in the data set on HT-29, 1.6 nM. The inhibition in vivo at 25 mg/kg in data set [1] was 30.6%. Moreover, the Activity result in the data set with Mus musculus [2] is on record as “Non-toxic”; in the data set with Mus musculus [3] it was “Toxic”.
